From ChEMBL document CHEMBL1800025 (J Med Chem, 2011)
The source made the active and inactive calls. No cut-off for these calls is given here.

Columns and labels:
[1] = molecular target: Dual specificity tyrosine-phosphorylation-regulated kinase 1A (Rattus norvegicus, UniProt Q63470); assay: Inhibition of rat recombinant GST-tagged DYRK1A using KKISGRLSPIMTEQ as substrate and [gamma32]-ATP after 30 mins by scintillation counting
Method in brief: (§1)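 GST fusion kinases expressed in E. coli and purified on glutathione-agarose; DYRK1A is rat, DYRK2 is human. Assay buffer A (25 mM Tris-HCl pH 7.5, 10 mM MgCl2, 1 mM EGTA, 1 mM DTT, 50 μg/mL heparin) plus 0.15 mg/mL BSA. Product captured on P81 paper, washed in 1% phosphoric acid, scintillation counted. Activity expressed as percent of uninhibited control.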

[2] = molecular target: T1, Dual specificity tyrosine-phosphorylation-regulated kinase 2 (Homo sapiens, UniProt Q92630); assay: Inhibition of human recombinant GST-tagged DYRK2 using KKISGRLSPIMTEQ as substrate and [gamma32]-ATP after 30 mins by scintillation counting; method in brief: as §1
T1 sequence (Q92630 whole entry): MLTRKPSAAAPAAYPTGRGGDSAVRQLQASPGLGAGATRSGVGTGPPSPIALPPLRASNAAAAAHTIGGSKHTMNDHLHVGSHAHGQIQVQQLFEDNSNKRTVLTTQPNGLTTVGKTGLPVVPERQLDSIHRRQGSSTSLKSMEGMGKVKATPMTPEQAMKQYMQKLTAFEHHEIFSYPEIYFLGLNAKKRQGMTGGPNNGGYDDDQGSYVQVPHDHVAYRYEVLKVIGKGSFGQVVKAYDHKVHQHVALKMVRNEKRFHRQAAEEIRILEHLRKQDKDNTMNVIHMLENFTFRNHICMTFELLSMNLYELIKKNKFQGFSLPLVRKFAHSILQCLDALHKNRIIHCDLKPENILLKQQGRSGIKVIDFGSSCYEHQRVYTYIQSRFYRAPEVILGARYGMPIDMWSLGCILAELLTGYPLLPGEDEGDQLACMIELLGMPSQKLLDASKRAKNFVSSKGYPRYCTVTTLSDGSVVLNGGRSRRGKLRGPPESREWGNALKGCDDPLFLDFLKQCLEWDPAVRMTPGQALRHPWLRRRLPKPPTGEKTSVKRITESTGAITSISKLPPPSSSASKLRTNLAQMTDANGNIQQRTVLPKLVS

[3] = molecular target: Dual specificity protein kinase CLK1 (Mus musculus, UniProt P22518); assay: Inhibition of mouse recombinant GST-tagged CLK1 using GRSRSRSRSRSR as substrate
Method in brief: (§2)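 Mouse GST-fusion CLK1 or CLK3 expressed in E. coli. Assay buffer A (Tris-HCl pH 7.5, MgCl2, EGTA, DTT, heparin) plus 0.15 mg/mL BSA. RS peptide 1 μg/assay, 15 μM ATP final, 30 C. Blank subtracted; activity expressed as percent of activity without inhibitor. DMSO controls. Concentration range up to 10 μM.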

[4] = molecular target: Dual specificity protein kinase CLK3 (Mus musculus, UniProt O35492); assay: Inhibition of mouse recombinant GST-tagged CLK3 using GRSRSRSRSRSR as substrate; method in brief: as §2
[5] = molecular target: Serine/threonine-protein kinase pim-1 (Homo sapiens, UniProt P11309); assay: Inhibition of human recombinant Pim1
Method in brief: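 Kinase assayed in buffer C (25 mM Mops pH 7.2, 60 mM beta-glycerophosphate, 30 mM p-nitrophenylphosphate, 15 mM MgCl2, 5 mM EGTA, 1 mM DTT, 0.1 mM vanadate) with 1 mg/mL histone H1. DMSO controls.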

[6] = species on record: Sus scrofa; assay: Inhibition of pig brain CK1 delta/epsilon using RRKHAAIGpSAYSITA as substrate at 10 uM
Method in brief: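 Native CK1δ/ε from porcine brain, assayed in 3-fold diluted buffer C with 25 μM CKS peptide substrate. 15 μM ATP final, 30 C. Activity is percent of uninhibited control after blank subtraction, with DMSO controls. Inhibitor tested over a range of concentrations up to 10 μM.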

[7] = molecular target: Glycogen synthase kinase-3 alpha/beta (Sus scrofa); assay: Inhibition of pig brain GSK-3alpha/beta
[8] = system: Cyclin-dependent kinase 5/p25 (Homo sapiens); assay: Inhibition of human recombinant CDK5/p25 at 10 uM

Sequence of Serine/threonine-protein kinase pim-1 (P11309 whole entry): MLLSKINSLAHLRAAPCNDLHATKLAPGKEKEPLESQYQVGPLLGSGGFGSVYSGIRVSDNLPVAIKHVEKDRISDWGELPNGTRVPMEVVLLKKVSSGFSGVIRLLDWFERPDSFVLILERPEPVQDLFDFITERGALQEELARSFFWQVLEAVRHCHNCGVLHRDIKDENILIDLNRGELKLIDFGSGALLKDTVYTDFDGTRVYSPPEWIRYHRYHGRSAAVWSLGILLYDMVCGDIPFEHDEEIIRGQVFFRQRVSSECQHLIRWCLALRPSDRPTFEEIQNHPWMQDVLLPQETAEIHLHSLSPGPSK
Sequence of Dual specificity protein kinase CLK3 (O35492 whole entry): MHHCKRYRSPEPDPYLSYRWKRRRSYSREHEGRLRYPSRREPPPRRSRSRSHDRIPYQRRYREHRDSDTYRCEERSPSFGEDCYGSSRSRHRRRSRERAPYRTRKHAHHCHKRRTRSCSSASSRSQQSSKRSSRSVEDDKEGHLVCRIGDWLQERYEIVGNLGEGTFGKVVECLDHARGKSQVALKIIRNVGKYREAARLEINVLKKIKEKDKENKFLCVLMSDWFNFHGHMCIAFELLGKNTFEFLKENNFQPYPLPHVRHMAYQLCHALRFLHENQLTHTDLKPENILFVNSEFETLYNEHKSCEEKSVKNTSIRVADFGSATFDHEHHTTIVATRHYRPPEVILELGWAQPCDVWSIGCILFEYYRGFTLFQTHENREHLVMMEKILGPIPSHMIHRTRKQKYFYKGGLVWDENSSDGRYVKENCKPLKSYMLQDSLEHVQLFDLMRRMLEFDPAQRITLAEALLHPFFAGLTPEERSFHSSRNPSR
Sequence of Dual specificity protein kinase CLK1 (P22518 whole entry, the tested form may be a part): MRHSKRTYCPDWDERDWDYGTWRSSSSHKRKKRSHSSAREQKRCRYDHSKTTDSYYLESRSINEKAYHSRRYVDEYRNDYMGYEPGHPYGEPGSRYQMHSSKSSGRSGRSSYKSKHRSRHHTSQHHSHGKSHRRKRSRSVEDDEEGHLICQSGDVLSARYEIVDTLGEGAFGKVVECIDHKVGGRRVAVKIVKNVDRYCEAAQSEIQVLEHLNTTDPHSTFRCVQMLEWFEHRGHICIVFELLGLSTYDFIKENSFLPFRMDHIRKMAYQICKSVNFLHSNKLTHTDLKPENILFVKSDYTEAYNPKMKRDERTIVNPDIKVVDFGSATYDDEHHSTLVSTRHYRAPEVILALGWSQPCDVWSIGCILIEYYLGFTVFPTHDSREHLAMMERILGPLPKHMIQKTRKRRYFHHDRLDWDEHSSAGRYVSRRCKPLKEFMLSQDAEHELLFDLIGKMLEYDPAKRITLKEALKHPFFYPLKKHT

IC50 [1] [nM] | IC50 [2] [nM] | IC50 [3] [nM] | IC50 [4] [nM] | IC50 [5] [nM] | inhibition [6] | SMILES | IC50 [7] [nM] | inhibition [8]
3700 | 6000 | 140 | > 10000 | 300 | inactive | CN1C(=O)/C(=C/c2ccc3c(c2)OCO3)N=C1NC1CCCC1 | – | –
2100 | 2200 | 770 | 3200 | 3500 | inactive | CNC1=N/C(=C\c2ccc3c(c2)OCO3)C(=O)N1C | – | –
110 | 80 | 830 | 10000 | > 10000 | inactive | COc1ccc(NC2=N/C(=C\c3ccc4c(c3)OCO4)C(=O)N2)cc1 | – | –
2100 | 2000 | 140 | 7000 | 6100 | inactive | CN1C(=O)/C(=C/c2ccc3c(c2)OCO3)N=C1NCCCCCO | – | –
170 | 61 | 320 | > 10000 | 9000 | inactive | Cc1ccc(NC2=N/C(=C\c3ccc4c(c3)OCO4)C(=O)N2)cc1 | – | –
310 | 460 | 84 | 4600 | 2600 | inactive | CN1C(=O)/C(=C/c2ccc3c(c2)OCO3)N=C1Nc1ccccc1 | – | –
96 | 60 | 60 | 520 | 1200 | inactive | O=C1NC(Nc2ccc(O)cc2)=N/C1=C\c1ccc2c(c1)OCO2 | – | –
440 | 1100 | 1000 | 3900 | 4000 | inactive | CN1C(=O)/C(=C/c2ccc3c(c2)OCO3)N=C1Nc1ccc(O)cc1 | – | –
390 | 530 | 260 | 2000 | 4000 | inactive | CC(C)NC1=N/C(=C\c2ccc3c(c2)OCO3)C(=O)N1C | – | –
540 | 550 | 310 | 1200 | 4500 | inactive | CCCNC1=N/C(=C\c2ccc3c(c2)OCO3)C(=O)N1C | – | –
500 | 610 | 130 | 1100 | 4600 | inactive | CCCCNC1=N/C(=C\c2ccc3c(c2)OCO3)C(=O)N1C | – | –
66 | 40 | 170 | 360 | 5000 | inactive | O=C1NC(Nc2ccc3c(c2)OCO3)=N/C1=C\c1ccc2c(c1)OCO2 | – | –
3200 | 3300 | 230 | > 10000 | 590 | inactive | CN1C(=O)/C(=C/c2ccc3c(c2)OCO3)N=C1NCc1ccc2c(c1)OCO2 | – | –
280 | 470 | 233 | 3900 | 6500 | inactive | CN1C(=O)/C(=C/c2ccc3c(c2)OCO3)N=C1NCCCO | – | –
570 | 770 | 73 | 3100 | > 10000 | inactive | COCCNC1=N/C(=C\c2ccc3c(c2)OCO3)C(=O)N1C | – | –
3100 | 5100 | 2400 | > 10000 | > 10000 | inactive | CC(=O)NC1=N/C(=C\c2ccc3c(c2)OCO3)C(=O)N1C | – | –

SMILES | IC50 [1] [nM] | IC50 [2] [nM] | IC50 [3] [nM] | IC50 [4] [nM] | IC50 [5] [nM] | inhibition [6] | IC50 [7] [nM] | inhibition [8]
CCCNC1=N/C(=C\c2ccc3c(c2)OCO3)C(=O)N1 | 240 | 120 | 130 | 2200 | 2500 | inactive | 7300 | inactive
CC(C)CCNC1=N/C(=C\c2ccc3c(c2)OCO3)C(=O)N1C | 460 | 560 | 160 | 960 | 2100 | inactive | 2000 | inactive
CC(C)CNC1=N/C(=C\c2ccc3c(c2)OCO3)C(=O)N1C | 170 | 210 | 120 | 900 | 2000 | inactive | 3100 | inactive
CCOC(=O)C(=O)NC1=N/C(=C\c2ccc3c(c2)OCO3)C(=O)N1C | 6100 | 6500 | 3100 | > 10000 | 7000 | inactive | > 10000 | inactive
CN1C(=O)/C(=C/c2ccc3c(c2)OCO3)N=C1NCCN1CCOCC1 | 1200 | 1600 | 80 | 8000 | 6200 | inactive | 4000 | inactive
CCNC1=N/C(=C\c2ccc3c(c2)OCO3)C(=O)N1C | 580 | 640 | 170 | 2100 | 7200 | inactive | 16000 | inactive
CN1C(=O)/C(=C/c2ccc3c(c2)OCO3)N=C1Nc1ccc2c(c1)OCO2 | 400 | 100 | 160 | > 10000 | > 10000 | inactive | 5800 | inactive
CN1C(=O)/C(=C/c2ccc3c(c2)OCO3)N=C1NCc1ccccc1 | 380 | 560 | 200 | 940 | 3700 | inactive | > 10000 | inactive
C=CCNC1=N/C(=C\c2ccc3c(c2)OCO3)C(=O)N1C | 440 | 620 | 200 | 880 | 4200 | inactive | 1600 | inactive
COc1ccc(NC2=N/C(=C\c3ccc4c(c3)OCO4)C(=O)N2C)cc1 | 240 | 510 | 450 | > 10000 | 4100 | inactive | 700 | inactive
O=C1NC(NCC2CC2)=N/C1=C\c1ccc2c(c1)OCO2 | 100 | 47 | 83 | 610 | 1500 | inactive | 4700 | inactive
CN1C(=O)/C(=C/c2ccc3c(c2)OCO3)N=C1NCCN | 910 | 710 | 190 | 5000 | 3100 | inactive | 910 | inactive
O=C1NC(Nc2ccc3c(c2)OCCO3)=N/C1=C\c1ccc2c(c1)OCO2 | 170 | 110 | 320 | > 10000 | > 10000 | inactive | > 10000 | inactive
CN1C(=O)/C(=C/c2ccc3c(c2)OCO3)N=C1NCCO | 7000 | 10000 | 120 | > 10000 | > 10000 | inactive | 1300 | inactive
